# A selection: hits, their analogues and other compounds. The true share with any hit is near 3.2%.
# 14-3-3 Bad PPI – disrupts binding of bovine 14-3-3 zeta to phospho-Bad peptide; inhibition, % at 21.7 µM; TR-FRET 14-3-3zeta/Dy647-pBad peptide displacement, 1 h; 220,000 tested, 0.71% active; P63103;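 active means inhibition above about 70%, limit read from the data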;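 further: 0% = full 14-3-3 plus peptide FRET controls and 100% = background without 14-3-3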
# Calb biofilm kill – mixture kills Candida albicans biofilm cells. C. albicans biofilm persisters + clotrimazole, fluorescence viability; primary screen in compound mixtures of four per well. inhibition, % at 7.6 µM. 120,000 tested, 0.02% active. AID 1242;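 active means inhibition above 30.3% in the primary screen of four-compound pools, then above 30% when the compound was retested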;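 further: compounds exposed to preformed 24 h biofilms for 48 h; 0% = untreated biofilm control and 100% = clotrimazole plus chlorhexidine kill blank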
#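 Incubation: 24 h biofilm formation, then 48 h compound exposure, 37 °C | Material: C. albicans biofilms | Buffer or medium: RPMI/MOPS medium, pH 7.0 | Measured by: 2-h Alamar Blue fluorescence, 535/590 nm excitation/emission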
# Mcl1 Bid PPI – Mcl-1/Bid interaction inhibition. 220,000 tested, 0.97% active. TR-FRET Mcl-1/Bid-Dy647 peptide binding, 1536-well. inhibition, % at 21.7 µM. Q07820;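 active means compounds that cut the binding signal by more than half at the single screening dose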;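 further: His-tagged Mcl-1 with europium anti-His antibody binding Bid BH3 peptide; 0% = Mcl-1 plus peptide wells and 100% = peptide-only wells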
# Mcl1 Noxa PPI – Mcl-1/Noxa interaction inhibition; Q07820; AID 1022; 220,000 tested, 1.5% active; TR-FRET Mcl-1/Noxa peptide binding, 2 h; inhibition, % at 21.7 µM;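 active means compounds that cut the protein-peptide binding signal by more than 50% relative to plate controls in a single-dose test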;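 further: His-tagged Mcl-1 with rhodamine Noxa BH3 peptide and terbium anti-His antibody; 0% = Mcl-1 plus Noxa peptide wells and 100% = peptide-only wells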
# Bim-Mcl-1 – disrupts Bim peptide binding to human Mcl-1 | Bead-based flow cytometry, Bim peptide-Mcl-1 binding | inhibition, % at 10 µM | 190,000 tested, 0.1% active | AID 1009; in the data active means inhibition above about 40%;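 further: 0% = no compound tracer wells and 100% = peptide blocker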
# Hck Nef HTS – blocks Nef-activated human Hck kinase; Recombinant Hck-YEEI plus Nef, Z-Lyte FRET kinase assay; AID 463187; inhibition, % at 20 µM; 220,000 tested, 0.68% active; P08631;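 active means Hck-Nef kinase inhibition above about 50%, limit read from the data; inactive means inhibition below that limit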;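 further: 0% = DMSO with Hck plus Nef and 100% = Hck alone without Nef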
# Target sequence (P08631 whole entry, looked up): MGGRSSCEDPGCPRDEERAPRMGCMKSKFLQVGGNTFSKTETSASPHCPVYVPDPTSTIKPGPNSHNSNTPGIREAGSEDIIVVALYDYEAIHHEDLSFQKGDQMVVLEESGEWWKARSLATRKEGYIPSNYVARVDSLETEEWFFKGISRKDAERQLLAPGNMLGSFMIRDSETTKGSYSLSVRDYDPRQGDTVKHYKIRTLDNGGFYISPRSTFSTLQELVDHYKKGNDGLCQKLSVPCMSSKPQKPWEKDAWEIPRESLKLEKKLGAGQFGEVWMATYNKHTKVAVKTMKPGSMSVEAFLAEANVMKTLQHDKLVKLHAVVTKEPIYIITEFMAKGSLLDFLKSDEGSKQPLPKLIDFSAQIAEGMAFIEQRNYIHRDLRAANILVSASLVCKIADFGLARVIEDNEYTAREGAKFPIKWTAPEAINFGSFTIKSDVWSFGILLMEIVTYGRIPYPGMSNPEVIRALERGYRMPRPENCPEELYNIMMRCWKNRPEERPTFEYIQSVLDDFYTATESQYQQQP
# Active calls of the source: *; / = no result shown; + = active, no number.
SMILES,14-3-3 Bad PPI,Calb biofilm kill,Mcl1 Bid PPI,Mcl1 Noxa PPI,Bim-Mcl-1,Hck Nef HTS
COC(=O)c1ccc(NC(=O)c2ccccc2N(C)S(=O)(=O)c2ccccc2)cc1,-7,/,98*,1,-1,27
CCOc1cc(N2CCOCC2)c(OCC)cc1NC(=O)CN1CCc2ccccc2C1,57,/,93*,18,0,-1
Cc1nc2ccccc2nc1OCc1ccccc1,0,7,10,3,-1,-1
O=C(N/N=C/c1c[nH]c2ccccc12)c1cc(-c2ccc(-c3ccccc3)cc2)n[nH]1,54,/,52*,47,0,16
C=CCn1c(O)c(N=NC(=O)CNC(=O)/C=C/c2ccc(OC)cc2)c2ccccc21,1,13,96*,7,/,11
COCCCNC(=O)c1cc(C(=O)c2ccccc2Br)c[nH]1,-16,10,-12,-7,2,19
CCOc1ccc(Nc2c3ccccc3nc3ccccc23)cc1,2,6,6,53*,/,-2
Cc1ccc(NC2=C(Cl)C(=O)OC2OC(=O)c2ccco2)c(C)c1 (stereo not drawn),-11,21,1,16,4,1
Cc1nc2cc(C(=O)O)ccc2s1,/,/,-14,2,0,4
CNC(=O)C(=O)NCCN1CCN(C(=O)c2ccc([N+](=O)[O-])cc2)CC1,-20,7,91*,-12,1,23
CN(C)c1ccc(Nc2nc(N)c([N+](=O)[O-])c(N3CCOCC3)n2)cc1,-16,13,-12,83*,1,14
OCCN1CCN(CC(O)COCC2COc3ccccc3O2)CC1 (stereo not drawn),-2,7,0,24,-1,0
COc1cc(OC)cc(C(=O)Nc2ccc(S(=O)(=O)Nc3nc(C)cc(C)n3)cc2)c1,-10,-4,-28,-8,0,16
O=[N+]([O-])c1cccc(/C=N/n2c(-c3cccnc3)n[nH]c2=S)c1,-10,10,-62,50,-2,1
NS(=O)(=O)c1cc2c(cc1Cl)NC(CC1CCCC1)NS2(=O)=O (stereo not drawn),-3,22,-18,-21,/,27
CC(=O)Nc1ccc(/C=N/NC(=S)NC(C)C)cc1,-2,10,6,53*,-1,24
CCOc1cc(/C=C2/NC(=O)N(CC(=O)Nc3cccc(C)c3)C2=O)ccc1OCC(N)=O,20,-8,3,59*,1,25
COc1cc(/C=C(\C#N)C(=O)c2c[nH]c3ccccc23)cc(OC)c1O,10,9,46,70*,3,6
Cc1cccc(OCCCC(=O)Nc2ccc(N(C)C)cc2)c1,9,-10,-36,77*,0,2
O=C1CCCC(O)=C1N=Nc1cccc(C(=O)O)c1,48,-1,-43,57*,0,28
O=c1cc(N=Nc2ccc(Cl)cc2)[nH]c(=O)[nH]1,-1,11,-12,21,/,2
CCOc1ccc(NS(=O)(=O)c2ccc3[nH]cc(C(=O)NCC4CCCO4)c(=O)c3c2)cc1 (stereo not drawn),16,/,-5,2,-1,4
O=[N+]([O-])c1ccc(-c2ccc(C=Nc3cccc4ccccc34)o2)cc1,-2,9,-19,15,0,15
CCNc1ccc(Br)cc(C(=O)/C=C/c2ccc(Cl)cc2)c1=O,56,2,20,82*,5,12
CC1(C)CC(=O)C(C=NCCN2CCN(C(=O)c3ccccc3)CC2)=C(O)C1,3,/,-20,13,0,-1
COc1ccc(NC(=O)C2CCCC2)cn1,-13,0,-15,13,-4,21
CCn1c(=O)c([N+](=O)[O-])c(NCCCn2ccnc2)c2ccccc21,-6,12,-23,7,/,8
Oc1oc(-c2ccccc2Br)nc1C=Nc1ccc(Br)cn1,76*,13,31,47,2,24
Cc1cc(=O)oc2c(CN3CC(C)OC(C)C3)c(O)c(Cl)cc12 (stereo not drawn),6,13,-31,16,-2,+
Cc1cccc2cc(C(c3nnnn3C(C)(C)C)N3CCN(C(=O)c4ccco4)CC3)c(=O)[nH]c12 (stereo not drawn),79*,/,3,21,-3,-19
